Laboratory results reported in ChEMBL document CHEMBL3526150, “Stereoselective interaction of pantoprazole with ABCG2. I. Drug accumulation in rat milk” (Drug Metab Dispos, 2012).

Assays:
Serum [1] = experiment: (§1) Fraction unbound in jugular and femoral vein-cannulated lactating Sprague-Dawley rat serum at 0.4 mg/ml, iv administered as infusion after 8 hrs by equilibrium dialysis method; format: ADME, organism-based; conditions: in vivo, 8 h
In short: (§2)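 Equilibrium dialysis of rat serum and milk against 0.133 M phosphate buffer (serum pH 7.45, milk pH 6.8), 8 h at 37°C, in 0.5 ml cells. Serum levels used were those seen in the infusion study. Both sides measured by LC-MS. n=4.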

Serum [2] = experiment: (§3) Drug uptake in jugular and femoral vein-cannulated lactating Sprague-Dawley rat serum at 0.4 mg/ml, iv administered as infusion after 2 hrs by LC-MS analysis; format: ADME, organism-based; conditions: in vivo, 2 h
In short: (§4)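 Lactating Sprague-Dawley rats on days 10–12 postpartum, cannulated. i.v. bolus of GF120918 (10 mg/kg in DMSO) or DMSO alone, then 10 min later an 8 h i.v. infusion of racemic drug in saline (0.4 mg/ml/h). Serum sampled at 2, 4, 6, 8 h. Milk collected by manual expression under light ketamine anesthesia at 8 h. Isomers quantified by LC-MS with zonisamide internal standard. n=5.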

[3] = biological target: T1, Broad substrate specificity ATP-binding cassette transporter ABCG2 (Rattus norvegicus, UniProt Q80W57); experiment: Activity at rat ABCG2 expressed in MDCK cells assessed as asymmetrical efflux ratio of permeability at 25 uM after 1 hr; format: ADME, cell-based
T1 sequence (Q80W57 whole entry): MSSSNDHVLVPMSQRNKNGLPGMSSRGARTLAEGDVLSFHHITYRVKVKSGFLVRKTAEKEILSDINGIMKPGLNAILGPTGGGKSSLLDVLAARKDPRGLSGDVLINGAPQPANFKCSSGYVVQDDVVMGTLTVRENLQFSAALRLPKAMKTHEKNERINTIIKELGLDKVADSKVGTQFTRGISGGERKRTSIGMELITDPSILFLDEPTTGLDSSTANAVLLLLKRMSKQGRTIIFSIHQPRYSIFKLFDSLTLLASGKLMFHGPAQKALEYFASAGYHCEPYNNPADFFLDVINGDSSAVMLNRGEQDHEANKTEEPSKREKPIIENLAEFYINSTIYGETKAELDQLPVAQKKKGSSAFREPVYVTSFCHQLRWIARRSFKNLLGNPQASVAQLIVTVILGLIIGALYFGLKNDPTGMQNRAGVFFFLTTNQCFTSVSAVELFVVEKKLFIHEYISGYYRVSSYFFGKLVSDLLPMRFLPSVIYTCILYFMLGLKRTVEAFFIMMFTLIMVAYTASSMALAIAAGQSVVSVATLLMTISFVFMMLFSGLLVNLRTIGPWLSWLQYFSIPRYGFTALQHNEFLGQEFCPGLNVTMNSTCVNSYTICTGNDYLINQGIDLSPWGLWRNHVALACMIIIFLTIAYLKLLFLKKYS
In short: (§5)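 Rat Abcg2-transfected and empty-vector MDCKII cells seeded at 1.0×10^6 cells/well on 3.0 μm Transwell filters, grown 4 days to TEER >200 Ω·cm². Racemic pantoprazole donor at 25 μM, 37°C, 5% CO2. Receiver sampled at 1, 2, 3, 4 h; [³H]mannitol checked monolayer integrity. Efflux ratio taken at 1 h from initial rates; n=3.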

[4] = Fraction unbound in jugular and femoral vein-cannulated lactating Sprague-Dawley rat whole milk at 0.4 mg/ml, iv administered as infusion after 8 hrs by equilibrium dialysis method; format: ADME, organism-based; in short: as §2
Rattus norvegicus = experiment: (§6) Clearance in jugular and femoral vein-cannulated lactating Sprague-Dawley rat at 0.4 mg/ml, iv administered as infusion; format: ADME, organism-based; conditions: in vivo
In short: (§7)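 Lactating Sprague-Dawley rats on days 10–12 postpartum, jugular and femoral cannulated under ketamine/xylazine. Crossover design: i.v. bolus of GF120918 (10 mg/kg in DMSO) or DMSO 10 min before an 8 h i.v. infusion of racemic drug in saline (0.4 mg/ml/h). Enantiomers measured by chiral LC-MS. Clearance = infusion rate / mean serum level over 2–8 h. M/S = 8 h milk level / serum level. n=5.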

[5] = Drug uptake in jugular and femoral vein-cannulated lactating Sprague-Dawley rat milk at 0.4 mg/ml, iv administered as infusion after 8 hrs by LC-MS analysis in presence of GF120918; format: ADME, organism-based; conditions: in vivo; in short: as §4
MDCK = experiment: Asymmetrical efflux ratio of permeability in MDCK cells at 25 uM after 1 hr; format: ADME, cell-based, Canis lupus familiaris; conditions: dog; in short: as §5
[6] = Drug uptake in jugular and femoral vein-cannulated lactating Sprague-Dawley rat milk at 0.4 mg/ml, iv administered as infusion after 8 hrs by LC-MS analysis; format: ADME, organism-based; conditions: in vivo; in short: as §4
[7] = as §1; format: ADME, organism-based; conditions: female, Sprague-Dawley, serum, 0.4 mg/ml; in short: as §2
[8] = as §3; format: ADME, organism-based; conditions: female, Sprague-Dawley, serum, 0.4 mg/ml, read-out: Drug uptake; in short: as §4
[9] = Dissociation constant, pKa of the compound; format: physicochemical
[10] = as §6; format: ADME, organism-based; conditions: female, Sprague-Dawley, in vivo, 0.4 mg/ml; in short: as §7
[11] = Ratio of drug level in milk to serum in jugular and femoral vein-cannulated lactating Sprague-Dawley rat at 0.4 mg/ml, iv administered as infusion in presence of GF120918; format: ADME, organism-based; conditions: female, with GF120918
Serum [12] = experiment: Drug uptake in jugular and femoral vein-cannulated lactating Sprague-Dawley rat serum at 0.4 mg/ml, iv administered as infusion after 2 hrs by LC-MS analysis in presence of GF120918; format: ADME, organism-based; conditions: in vivo; in short: as §4
[13] = Protein binding in human serum; format: ADME, cell-free; conditions: read-out: PB

COc1ccnc(C[S+]([O-])c2nc3cc(OC(F)F)ccc3[n-]2)c1OC.O.[Na+] (stereo in doubt; (+)) [PANTOPRAZOLE SODIUM]
Fu (Serum [1]): 2.33% | Drug uptake (Serum [2]): 1.2 µg/mL | Ratio [3]: 5.15 | Fu ([4]; in vivo, 8 h): 26% | CL (Rattus norvegicus): 9.5 mL/min/kg | Drug uptake [5]: 0.53 µg/mL | Ratio (MDCK): 0.9 | Drug uptake [6]: 0.64 µg/mL

COc1ccnc(C[S+]([O-])c2nc3cc(OC(F)F)ccc3[n-]2)c1OC.O.[Na+] (stereo in doubt; (-)) [PANTOPRAZOLE SODIUM]
fraction unbound at 8 h [7]: 0.0238 | concentration at 2 h [8]: 1630 ng/mL | Ratio [3]: 1.51 | pKa [9]: 3.9 | fraction unbound at 8 h ([4]; female, Sprague-Dawley, whole milk, 0.4 mg/ml): 0.271 | clearance [10]: 7.33 mL/min/kg | Kp [11]: 0.5 | Drug uptake [5]: 1.1 µg/mL | Drug uptake (Serum [12]): 37% | Drug uptake [6]: 2.26 µg/mL

COc1ccnc(C[S+]([O-])c2nc3ccc(OC(F)F)cc3[nH]2)c1OC (centres undefined) [PANTOPRAZOLE SODIUM]
fraction unbound [13]: < 0.02
